Laboratory results taken from ChEMBL document CHEMBL4321880 (J Med Chem, 2020).

Assays:
[1] = tested on: ASPC1; test: Cytotoxicity against wild type human AsPC1 cells assessed as cell growth; format: cell-based
Summary of the method: (§1)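 Cells seeded at 10,000/well. Dox-inducible lines were induced with 100 ng/mL doxycycline, then treated 24 h later with compound at 16 two-fold dilutions (0.0003–10 μM) plus 5 μM midazolam, in 0.66% DMSO final, for 24 h. Phase-contrast confluence imaging followed. Values were normalized to six 0.66% DMSO replicates and fitted with a three-parameter log(inhibitor) vs response curve.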

[2] = tested on: ASPC1; test: Cytotoxicity against lentiviral pLVX-TRE3G-ZsGreen1-CYP3A5 transduced wild type human AsPC1 cells overexpressing CYP3A5 assessed as cell growth; format: ADME, cell-based; summary of the method: as §1
[3] = tested on: ASPC1; test: Cytotoxicity against doxycycline-induced CYP3A5 overexpressing wild type human AsPC1 cells assessed as cell growth; format: ADME, cell-based; summary of the method: as §1
[4] = tested on: ASPC1; test: Cytotoxicity against CRISPR/Cas9-mediated CYP3A5 knock-out and lentiviral pLVX-TRE3G-ZsGreen1-CYP3A4 transduced human AsPC1 cells overexpressing CYP3A4 assessed as cell growth; format: ADME, cell-based; summary of the method: as §1
[5] = tested on: ASPC1; test: Cytotoxicity against CRISPR/Cas9-mediated CYP3A5 knock-out human AsPC1 cells assessed as cell growth; format: ADME, cell-based; summary of the method: as §1
[6] = tested on: ASPC1; test: Cytotoxicity against CRISPR/Cas9-mediated CYP3A5 knock-out and doxycycline-induced CYP3A4 overexpressing human AsPC1 cells assessed as cell growth; format: ADME, cell-based; summary of the method: as §1
[7] = tested on: ASPC1; test: Cytotoxicity against CRISPR/Cas9-mediated CYP3A5 knock-out and lentiviral pLVX-TRE3G-ZsGreen1-CYP3A5 transduced human AsPC1 cells overexpressing CYP3A5 assessed as cell growth; format: ADME, cell-based; summary of the method: as §1
[8] = tested on: ASPC1; test: Cytotoxicity against CRISPR/Cas9-mediated CYP3A5 knock-out and doxycycline-induced CYP3A5 overexpressing human AsPC1 cells assessed as cell growth; format: ADME, cell-based; summary of the method: as §1
[9] = biological target: T1, Cytochrome P450 3A5 (Homo sapiens, UniProt P20815); test: Binding affinity to heme in His-tagged CYP3A5 (unknown origin) expressed in Escherichia coli DH5alpha assessed as formation of five-coordinate ferric heme iron by measuring type 1 Soret shift from 417 nm (low spin) to 395 nm (high spin) by UV-vis spectrophotometric titration analysis
Summary of the method: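 Purified recombinant His-tagged CYP3A5 titrated with successive ligand additions until heme absorbance stopped changing. The ligand-free spectrum was subtracted to give difference spectra. Peak-minus-trough values were plotted against ligand concentration and fitted to a binding equation for Kd. Wavelength pairs: ΔA 386–418 nm for the type I shift; ΔA 432–410 nm for the type II shift.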

[10] = biological target: T2, Cytochrome P450 3A4 (Homo sapiens, UniProt P08684); test: Binding affinity to His-tagged CYP3A4 (unknown origin) expressed in Escherichia coli DH5alpha assessed as type 1 spectral shift to substrate-bound form by UV-vis spectrophotometric titration analysis; format: ADME
Summary of the method: (§2)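 Recombinant His-tagged enzyme expressed in E. coli with groESL chaperones, purified by Ni-NTA, CM-sepharose and S-200 gel filtration (Rz ≥1.3). Ligand added stepwise until heme absorbance stopped changing. Difference spectra taken against the ligand-free spectrum. Peak-minus-trough ΔAbs (388–418 nm) plotted against ligand concentration and fitted with equation 2 for Kd.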

[11] = biological target: T2, Cytochrome P450 3A4; test: Binding affinity to His-tagged CYP3A4 (unknown origin) expressed in Escherichia coli DH5alpha assessed as formation of Soret band at 386 nm with low decrease in low-spin soret maxima at 416 nm by UV-vis spectrophotometric titration analysis; format: ADME; parameters: dose or concentration left out as unconfirmed; summary of the method: as §2
[12] = biological target: T1, Cytochrome P450 3A5; test: Binding affinity to His-tagged CYP3A5 (unknown origin) expressed in Escherichia coli DH5alpha assessed as five-coordinate HS ferric heme iron state formation with displacement of distal water ligand by EPR spectroscopy
Summary of the method: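 Continuous-wave X-band EPR of purified recombinant enzyme, alone and in complex with ligand. Spectra were compared against the ligand-free form.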

[13] = biological target: T2, Cytochrome P450 3A4; test: Binding affinity to His-tagged CYP3A4 (unknown origin) expressed in Escherichia coli DH5alpha assessed as retention of axial water ligand with ligand free LS with no new HS formation by EPR spectroscopy; format: ADME; conditions: buffer
Summary of the method: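 Continuous-wave X-band EPR of the purified recombinant ligand-free enzyme and of its ligand complex. Ferric heme spin state (LS vs HS) assigned from g-values.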

[14] = biological target: T2, Cytochrome P450 3A4; test: Inhibition of CYP3A4 in human liver microsomes assessed as formation of 1-hydroxymidazolam at 1.85 uM using midazolam as substrate incubated for 10 mins in presence of NADPH by LC-MS/MS analysis

T2 sequence (P08684 whole entry): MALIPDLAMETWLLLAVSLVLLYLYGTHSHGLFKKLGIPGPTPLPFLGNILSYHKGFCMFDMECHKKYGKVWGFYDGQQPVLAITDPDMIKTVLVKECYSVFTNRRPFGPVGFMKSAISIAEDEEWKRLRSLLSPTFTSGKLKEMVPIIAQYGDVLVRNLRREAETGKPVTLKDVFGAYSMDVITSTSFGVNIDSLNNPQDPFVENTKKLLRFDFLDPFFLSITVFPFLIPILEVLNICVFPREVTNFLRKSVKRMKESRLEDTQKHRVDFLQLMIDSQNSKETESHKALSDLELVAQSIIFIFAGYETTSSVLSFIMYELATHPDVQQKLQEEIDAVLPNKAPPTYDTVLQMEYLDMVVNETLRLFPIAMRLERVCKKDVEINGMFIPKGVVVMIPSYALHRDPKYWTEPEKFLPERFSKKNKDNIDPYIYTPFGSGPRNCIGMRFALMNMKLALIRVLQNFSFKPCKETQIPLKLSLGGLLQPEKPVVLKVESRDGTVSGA
T1 sequence (P20815 whole entry): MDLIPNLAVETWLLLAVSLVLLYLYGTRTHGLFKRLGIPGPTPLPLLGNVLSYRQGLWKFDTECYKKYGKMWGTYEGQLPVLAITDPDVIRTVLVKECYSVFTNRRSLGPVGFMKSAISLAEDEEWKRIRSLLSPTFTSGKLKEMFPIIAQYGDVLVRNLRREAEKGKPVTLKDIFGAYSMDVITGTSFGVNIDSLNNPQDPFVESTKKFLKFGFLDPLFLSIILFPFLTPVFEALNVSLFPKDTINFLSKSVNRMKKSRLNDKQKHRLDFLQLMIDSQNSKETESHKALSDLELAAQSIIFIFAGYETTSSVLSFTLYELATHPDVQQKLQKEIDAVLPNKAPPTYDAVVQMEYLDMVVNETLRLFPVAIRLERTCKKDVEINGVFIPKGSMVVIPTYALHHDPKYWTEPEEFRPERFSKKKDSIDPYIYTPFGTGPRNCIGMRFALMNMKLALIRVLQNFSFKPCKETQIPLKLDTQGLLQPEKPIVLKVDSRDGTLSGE

## CCC(=O)O[C@]1(C(=O)CCl)[C@@H](C)C[C@H]2[C@@H]3CCC4=CC(=O)C=C[C@]4(C)[C@@]3(F)[C@@H](O)C[C@@]21C [CLOBETASOL PROPIONATE]
[1]
  Activity: Non-Toxic
[2]
  Activity: Non-Toxic
[3]
  Activity: Non-Toxic
[4]
  Activity: Non-Toxic
[5]
  Activity: Non-Toxic
[6]
  Activity: Non-Toxic
[7]
  Activity: Non-Toxic
[8]
  Activity: Non-Toxic
[9]
  Activity: Active
[10]
  Activity: Active
[11]
  Activity: Active
[12]
  Activity: Active
[13]
  Activity: Not Active
[14]
  inhibition (INH): Not Active
